Source: the EternaBench riboswitch data

Tested on: MS2 coat protein
Assay: apparent Kd, MS2 coat protein; higher = weaker binding; RNA-MaP array; tryptophan 2.4 mM where present
How it was run: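 On Illumina sequencing-chip clusters, designs were transcribed by stalled E. coli RNA polymerase and titrated with SNAP-549-labelled MS2 coat protein (0.7 or 1.5 nM, doubling to 3 µM), without and then with constant ligand, in 100 mM Tris-HCl pH 7.5, 80 mM KCl, 4 mM MgCl2, BSA, DTT, yeast tRNA and Tween-20. Apparent Kd is the median of filtered per-cluster curve fits to green signal normalised to red-channel RNA signal and control-cluster median Fmax.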

[1] = designed as: ON switch for tryptophan, no ligand
[2] = ligand present: tryptophan, designed as: ON switch for tryptophan
[3] = designed as: OFF switch for tryptophan, no ligand
[4] = ligand present: tryptophan, designed as: OFF switch for tryptophan

Sequence	apparent Kd [1] [nM]	apparent Kd [2] [nM]	apparent Kd [3] [nM]	apparent Kd [4] [nM]
GCUAGGUCAUCGGCCGCCACUAACGAUGGCUCCGACAUGAGGAUCACCCAUGUGCCACAUGCGCAUAGGACCGGGAUGACCUAGC	18.5	14.3	–	–
CACGAUUUGUCGGCCGCCACUAAGGUAACUCUUCUCACAUGAGGAUCACCCAUGUGCCCGAAGCUUAGGACCGGGAUAAUGGGUG	118	40.8	–	–
AUAUAUACAUGAGGAUCACCCAUGUUAUUUCGAGGACCGGUACGGCCGCCACUCGAUAGAGUAGAAGUAAAUUUUAAUUCAUGUA	14.3	14.1	–	–
CGAGUGAGUUCAAUCGAAUAACGGUUUUCGCGAGGACCGGUACGGCCGCCACUCGUGUGAUAUCACACAUGAGGAUCACCCAUGU	37.9	31.6	–	–
AUUAAGGAUAUAUAGAAGGCGGAGAAGAGACGAGGACCGGUACGGCCGCCACUCGUGUUAGUUAACAUGAGGAUCACCCAUGUAA	80.6	18.7	–	–
CGAGUAGGUUCAAUCGAAUAACGGUUUUCGCGAGGACCGGUACGGCCGCCACUCGUGUGAUAUCACACAUGAGGAUCACCCAUGU	45	33.8	–	–
ACAUGAGGAUCACCCAUGUUAAACAGGGUGCGAGGACCGGUACGGCCGCCACUCGGACAUUAUUACGAGUGAAUGGCAACGAUGU	–	–	15.8	15.4
ACAUUAGCCACGGCCGCCACUGCUUUAUGAUUAUAAGGAUUAAUGAACAUGAGGAUCACCCAUGUCAGGACCGGGUGCCUACCAU	29.8	29.7	–	–
GAGUAGAGGACGGCCGCCACUAAACAUGAGGAUCACCCAUGUCGUGAUCCGUUACCUAGGGUAGAUAGGACCGGGUCAUGUAGUC	–	–	59.3	45.9
GAAUAAGAAUCGGCCGCCACUCACAUGAGGAUCACCCAUGUACAUGAGGAACAUGAAAAUCACCCGAGGACCGGGAUAUAUGUUC	–	–	70	66.9
AUUCAUGGAAACAUGACAUAGGGAUCUAGCCGAGGACCGGUACGGCCGCCACUCGCUUGGAGGCACAUGAGGAUCACCCAUGUUA	145	48.7	–	–
AAUGAGUGGUGGUCAAACAUGGGUGAUCAACGAGGACCGGUACGGCCGCCACUCGAUAACAUGAGGAUCACCCAUGUAAUAAUAA	–	–	234	202
AUAACGAGUGGUGGAAUACAUGGGUGAUAACGAGGACCGGUACGGCCGCCACUCGAUAACAUGAGGAUCACCCAUGUAAUAAUAA	–	–	161	31.1
AGAGCAUUGACGGCCGCCACUCAUGUCACAUGAGGAUCACCCAUGUGAUGGGUGAUAGCCCGGUUGAGGACCGGGUCAAUGCUCA	18.8	19.4	–	–
GCCGCGGCCGGAAUAAACAUGGGUAAAUAACGAGGACCGGUACGGCCGCCACUCGAGAUAAAUAACAUGAGGAUCACCCAUGUAC	–	–	163	80.3
AGUACAUGAGGAUCACCCAUGUAUCGGUACCGAGGACCGGUACGGCCGCCACUCGCAGGACAUGAGGAUCACCCAUGUGCCGCCG	18.9	23.8	–	–
CGACUGUAAAGUCGACCGGUCAUCAAUAAUCGAGGACCGGUACGGCCGCCACUCGAUGUGAUUUCACAUGAGGAUCACCCAUGUA	23.9	22.2	–	–
AACACAUGAGGAUCACCCAUGUCCAUGUACCGAGGACCGGUACGGCCGCCACUCGACAUGAGGAUCACCCAUGUUCCAUGUUGUC	108	149	–	–
CUACAUUUGUAGAAACCGGUCAACAUUAUUCGAGGACCGGUACGGCCGCCACUCGUAUAAUUUAAUACAUGAGGAUCACCCAUGU	14.6	15.9	–	–
AGCCACUCGAGUGAUCCUCACGAGUGGCUACGAGGACCGGUACGGCCGCCACUCGAAUUAACAUGAGGAUCACCCAUGUAAUCAC	65.5	50.2	–	–
CUAAAUAUAACGGCCGCCACUUACUCAUGAGGUAACAACAUGAGGAUCACCCAUGUUUGAGGAUCAAGGACCGGGUUAUAUUUAG	25.6	19	–	–
AAUGUAUGGCACAUGAGGAUCACCCAUGUGCGAGGACCGGUACGGCCGCCACUCGGUCCUGGGAUCUUAAUACUAUACAUUAAUG	–	–	10.9	28.2
UAUCGUCAGACGGCCGCCACUAGAACAUGAGGAUCACCCAUGUAGGUCCUAGAUUCCUCAAUAACUAGGACCGGGUCUGACGAAU	–	–	140	97.3
GGUUACUCUACGGCCGCCACUGUAAAGUAAAGAUUACUGUACAUGACAUGAGGAUCACCCAUGUACAGGACCGGGUAGUGUAACC	23.1	21.5	–	–
AAUCAUGAAAACAUGACAUGAGGAUCACUCCGAGGACCGGUACGGCCGCCACUCGCGAGGAGGCACAUGAGGAUCACCCAUGUUA	69	82.7	–	–
CUACAUUUGUAGAAACCGGUCAACAUUAUUCGAGGACCGGUACGGCCGCCACUCGUAUCAUUUGAUACAUGAGGAUCACCCAUGU	19.2	22.6	–	–
